# In paper PMC7984404 (Journal of Clinical Pharmacology, 2020):
# Experiments:
# [1] = Population pharmacokinetic; assay type: in vivo, human
# In short: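 Pooled data from healthy adults, adult HAE patients and pediatric HAE patients aged 2-17 (2172 plasma concentrations, LC-MS/MS) were fitted with a two-compartment model. It had first-order absorption, lag time, and allometric weight effects with estimated exponents. Between-subject variability was log-normal, with additive plus proportional residual error. Covariates were weight, age, sex, race and attack within 12 h. CIs came from about 1000 bootstrap replicates, with prediction-corrected VPC.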
# [2] = Exposure parameters; assay type: in vivo, human; settings: for AUC0-6, mean (%CV) / AUC0-6, median [range] / Cmax, mean (%CV) / Cmax, median [range]: popPK model-derived
# In short: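 Final popPK model simulated concentration-time profiles from each subject's actual dosing history: single SC doses of 30 or 45 mg in adult HAE patients, and 0.05, 0.2 and 0.4 mg/kg single ascending doses in healthy adults. AUC0-6 came from simulated rich profiles by the trapezoidal rule, alongside Cmax, tmax and distribution and terminal half-lives. Values were summarised descriptively.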
# [3] = system: pediatric patients with HAE; assay: Time to onset of symptom relief; assay type: in vivo, human; settings: for Median time to 50% probability of TOSR: pediatric HAE
# In short: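 Pediatric HAE patients aged 2-17 received single SC 0.4 mg/kg (≤30 mg). The investigator scored symptoms before and after dosing. TOSR was the earliest time with ≥20% improvement in composite score and no component worsening. Model-predicted CTOSR, AUC0-TOSR, AUC0-6 and Cmax were related to TOSR by Kaplan-Meier curves stratified by exposure tertiles, and also by age group and sex.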
# [4] = cited from earlier work
# [5] = final popPK model, typical value, reference 70 kg
# [6] = typical 70-kg adult, final popPK model
# [7] = adult patients with HAE, SC 30 mg, n = 4
# [8] = adult patients with HAE, SC 45 mg, n = 4
# [9] = healthy subjects, SC 0.4 mg/kg, n = 24
# [10] = healthy subjects, SC 30 mg, n = 109
# [11] = pediatric patients with HAE 2-5 years, SC 0.4 mg/kg, n = 2
# [12] = pediatric patients with HAE, SC 0.4 mg/kg (≤30 mg)
structure (smiles),measurement,setting,value
NC(N)=NCCC[C@@H](N)C(=O)N[C@@H](CCCN=C(N)N)C(=O)N1CCC[C@H]1C(=O)N1C[C@H](O)C[C@H]1C(=O)NCC(=O)N[C@@H](Cc1cccs1)C(=O)N[C@@H](CO)C(=O)N1Cc2ccccc2C[C@@H]1C(=O)N1[C@H](C(=O)N[C@@H](CCCN=C(N)N)C(=O)O)C[C@@H]2CCCC[C@@H]21 [icatibant],Cl/F lower than in a 70-kg adult,"[1]; 60-kg adolescent (aged 12-17 years), final popPK model",7%
same,Time to complete absorption after dosing,"[1]; SC dosing, expected from final popPK model",≤ 1 h
same,Absorption half-life t1/2(a),"[1]; corresponding to ka = 3.27 h^–1, SC dosing, final popPK model",~12.7 min
same,Allometric exponent of weight (weight/70) on Vc/F,[1]; final popPK model,0.671
same,Allometric exponent of weight (weight/70) on Vp/F,[1]; final popPK model,0.671
same,Multiplicative factor on Vc/F if female,[1]; final popPK model,0.855
same,Multiplicative factor on Vc/F if nonwhite,[1]; final popPK model,1.11
same,Typical Cl/F lower in females than in males,[1]; final popPK model,about 12%
same,Typical Cl/F lower in pediatric patients who experienced an acute attack,[1]; final popPK model,9%
same,Typical Vc/F higher in nonwhite than in white subjects,[1]; final popPK model,11%
same,ka (absorption rate constant),"[1]; final popPK model, SC dosing, n = 172 (adults and pediatric HAE), typical value",3.27 h^–1
same,tlag (lag time),"[1]; final popPK model, SC dosing, n = 172, typical value",0.0426 h
same,Vc/F (apparent central volume of distribution),"[1]; final popPK model, SC dosing, n = 172, typical value, reference 70 kg",20.4 L
same,Cl/F (apparent total clearance),"[1]; final popPK model, SC dosing, n = 172, typical value, reference 70 kg, age 25",15.4 L/h
same,Clp/F (apparent intercompartmental clearance),[1]; [5],0.398 L/h
same,Vp/F (apparent peripheral volume of distribution),[1]; [5],1.75 L
same,Clearance slower relative to a subject aged 25 years,"[1]; subject aged 45 years, age effect of final popPK model",20%
same,Cl/F lower than in a 70-kg adult,"[1]; typical 40-kg child (aged 2-11 years), final popPK model",25%
same,Distribution half-life t1/2(α),[1]; [6],53.4 min
same,Terminal elimination half-life t1/2(β),[1]; [6],192 min
same,"AUC0-6, mean (%CV)",[2]; [7],2725 (25.3) ng·h/mL
same,"AUC0-6, median [range]",[2]; [7],2975 [1734‐3216] ng·h/mL
same,"Cmax, mean (%CV)",[2]; [7],1279 (16.7) ng/mL
same,"Cmax, median [range]",[2]; [7],1254 [1056‐1551] ng/mL
same,"AUC0-6, mean (%CV)",[2]; [8],5473 (18.6) ng·h/mL
same,"AUC0-6, median [range]",[2]; [8],5565 [4155‐6608] ng·h/mL
same,"Cmax, mean (%CV)",[2]; [8],2136 (16.3) ng/mL
same,"Cmax, median [range]",[2]; [8],2222 [1680‐2421] ng/mL
same,"AUC0-6, mean (%CV)",[2]; [9],2669 (20.9) ng·h/mL
same,"AUC0-6, median [range]",[2]; [9],2704 [1720‐3829] ng·h/mL
same,"Cmax, mean (%CV)",[2]; [9],1240 (25.1) ng/mL
same,"Cmax, median [range]",[2]; [9],1258 [836‐2120] ng/mL
same,"AUC0-6, mean (%CV)",[2]; [10],2038 (23.8) ng·h/mL
same,"AUC0-6, median [range]",[2]; [10],1941 [1126‐3311] ng·h/mL
same,"Cmax, mean (%CV)",[2]; [10],974 (30.1) ng/mL
same,"Cmax, median [range]",[2]; [10],915 [524‐2115] ng/mL
same,"AUC0-6, mean (%CV)",[2]; [11],900 (24.6) ng·h/mL
same,"AUC0-6, median [range]",[2]; [11],900 [744‐1056] ng·h/mL
same,"Cmax, mean (%CV)",[2]; [11],692 (18.1) ng/mL
same,"Cmax, median [range]",[2]; [11],692 [604‐780] ng/mL
same,Mean AUC0-6 lower than in adult patients with HAE treated with 30 mg,[2]; [12],about 50%
same,Mean Cmax lower than in adult patients with HAE treated with 30 mg,[2]; [12],~42%
same,Median time to 50% probability of TOSR,[3]; first tertile of CTOSR,2.00 h
same,Time within which all patients displayed resolution of symptoms,"[3]; pediatric patients with HAE, single SC 0.4 mg/kg (≤30 mg)",≤ 4 h
same,Median time to 50% probability of TOSR,[3]; second tertile of CTOSR,1.03 h
same,Time to achievement of maximum plasma concentrations,"[4]; adults, single subcutaneous injection of 30 mg",≤ 1 h
same,Parent drug excreted unchanged in human urine,[4]; human,< 10%
